SMILES strings stand for the structures. The source made the active and inactive calls. The rule behind the calls is not given here.

In test [1] the test system is PC-12. Put plainly: Protection against H2O2-induced oxidative damage in rat PC12 cells assessed as intracellular ROS level by measuring mean fluorescence intensity at 5 uM pretreated with compound followed by H2O2 stimulation by DCFH-DA staining based flow cytometry (reference value: 233032.55). In kind it is functional. A general note: In flow cytometry, cells or beads pass a laser one at a time.

The subject of test [2] is PC-12. In words: Protection against 6-OHDA-induced mitochondrial dysfunction in rat PC12 cells assessed as change in mitochondrial membrane potential at 10 uM pretreated with compound followed by 6-OHDA addition by JC-1 staining based flow cytometry (reference value: 73.2 %). In kind it is functional. The gist of the method: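 Mitochondrial membrane potential in PC12 cells pretreated with compound (5, 10, 20 μM), then exposed to H₂O₂ (200 μM) or 6-OHDA (150 μM). JC-1 staining, red-to-green fluorescence shift read by flow cytometry. Mean ± SD, n = 3.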

Test [3] deals with BV-2. Put plainly: Antiinflammatory activity in mouse BV2 cells transfected with control siRNA assessed as inhibition of LPS-induced IL-6 production at 20 uM pretreated with compound followed by LPS stimulation for 18 hrs.
Test [4] concerns PC-12. In words: Protection against 6-OHDA-induced apoptosis in rat PC12 cells assessed as viable cells at 20 uM incubated for 24 hrs by annexin V FITC/propidium iodide staining based flow cytometry (reference value: 72.0 %). It counts as functional. Conditions: read-out: Activity.
Test [5] has as its system BV-2. In words: Antiinflammatory activity in mouse BV2 cells transfected with Nrf2 siRNA assessed as inhibition of LPS-induced IL-6 production at 20 uM pretreated with compound followed by LPS stimulation for 18 hrs.
Test [6] has as its system PC-12. In words: Protection against 6-OHDA-induced apoptosis in rat PC12 cells assessed as late apoptotic cells at 20 uM incubated for 24 hrs by annexin V FITC/propidium iodide staining based flow cytometry (reference value: 7.6 %). In kind it is functional.
Test [7] deals with T1, Nuclear factor erythroid 2-related factor 2 (Mus musculus) (UniProt Q60795).
T1 sequence (whole entry): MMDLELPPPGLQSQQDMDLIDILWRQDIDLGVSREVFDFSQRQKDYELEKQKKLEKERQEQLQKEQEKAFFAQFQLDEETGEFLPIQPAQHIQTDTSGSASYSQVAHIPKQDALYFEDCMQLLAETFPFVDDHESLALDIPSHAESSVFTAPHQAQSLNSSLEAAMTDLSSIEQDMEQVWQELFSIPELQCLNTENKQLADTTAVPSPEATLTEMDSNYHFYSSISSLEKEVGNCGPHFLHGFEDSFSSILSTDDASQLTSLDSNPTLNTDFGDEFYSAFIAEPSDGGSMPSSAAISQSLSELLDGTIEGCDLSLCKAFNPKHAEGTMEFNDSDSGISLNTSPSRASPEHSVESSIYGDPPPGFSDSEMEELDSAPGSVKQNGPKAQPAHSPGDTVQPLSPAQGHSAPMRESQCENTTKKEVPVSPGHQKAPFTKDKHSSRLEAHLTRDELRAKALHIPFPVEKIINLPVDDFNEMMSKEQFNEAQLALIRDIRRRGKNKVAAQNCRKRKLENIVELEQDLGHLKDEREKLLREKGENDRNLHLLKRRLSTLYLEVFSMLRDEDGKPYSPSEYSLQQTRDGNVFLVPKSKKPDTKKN
Put plainly: Activation of Nrf2 in mouse BV2 cells assessed as inhibition of LPS-induced IL-6 production at 5 to 20 uM by ELISA. Conditions: BV-2, filed as activator, dose 5-20 µM. In kind it is cell-based. Put shortly:
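BV2 microglia pretreated with compound, then LPS-stimulated; IL-6 quantified by ELISA kit; mean ± SD, n = 3.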
For orientation: An ELISA detects its analyte on a solid surface through an enzyme-linked reagent.

The subject of test [8] is PC-12. Put plainly: Protection against 6-OHDA-induced apoptosis in rat PC12 cells assessed as viable cells at 5 uM incubated for 24 hrs by annexin V FITC/propidium iodide staining based flow cytometry (reference value: 72.0 %). In kind it is functional. Conditions: read-out: Activity.
Test [9] concerns PC-12. In words: Protection against 6-OHDA-induced apoptosis in rat PC12 cells assessed as necrotic cells at 5 uM incubated for 24 hrs by annexin V FITC/propidium iodide staining based flow cytometry (reference value: 1.1 %). In kind it is functional.
The target in test [10] is T1, Nuclear factor erythroid 2-related factor 2 (Mus musculus). Put plainly: Activation of Nrf2 in mouse BV2 cells assessed as upregulation of Nrf2 protein expression after 24 hrs by Western blot analysis. In kind it is cell-based. Conditions: BV-2, filed as activator, dose 5-20 µM. Put shortly:
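BV2 microglia exposed to compound for 24 h over a concentration series; Nrf2, NQO1, HO-1, TrxR1, GCLM and GCLC protein levels read by Western blot.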
On the technique in general: In western blotting, separated proteins are transferred to a membrane and probed.

The test system of test [11] is PC-12. Put plainly: Protection against H2O2-induced apoptosis in rat PC12 cells assessed as late apoptotic cells at 10 uM incubated for 24 hrs by annexin V FITC/propidium iodide staining based flow cytometry (reference value: 16.2 %). It counts as functional.
The subject of test [12] is PC-12. In words: Neuroprotective activity against 6-OHDA-induced apoptosis in rat PC12 cells assessed as reduction in apoptotic nuclei at 5 to 20 uM pretreated with compound followed by Hoechst 33342 staining based fluorescence microscopy analysis. Conditions: dose 5-20 µM.
Test [13] has as its system PC-12. In words: Protection against H2O2-induced oxidative damage in rat PC12 cells assessed as intracellular ROS level by measuring mean fluorescence intensity at 20 uM pretreated with compound followed by H2O2 stimulation by DCFH-DA staining based flow cytometry (reference value: 233032.55). In kind it is functional.
The subject of test [14] is PC-12. Put plainly: Prevention of H2O2-induced calcium overload in rat PC12 cells assessed as reduction in intracellular free calcium by measuring mean fluorescence intensity at 5 uM pretreated with compound followed by H2O2 addition measured after 24 hrs by Fluo-3AM based fluorescence assay (reference value: 17791.36%). In kind it is functional.
In test [15] the target is T2, Nuclear factor erythroid 2-related factor 2 (Rattus norvegicus) (UniProt O54968).
T2 sequence (whole entry): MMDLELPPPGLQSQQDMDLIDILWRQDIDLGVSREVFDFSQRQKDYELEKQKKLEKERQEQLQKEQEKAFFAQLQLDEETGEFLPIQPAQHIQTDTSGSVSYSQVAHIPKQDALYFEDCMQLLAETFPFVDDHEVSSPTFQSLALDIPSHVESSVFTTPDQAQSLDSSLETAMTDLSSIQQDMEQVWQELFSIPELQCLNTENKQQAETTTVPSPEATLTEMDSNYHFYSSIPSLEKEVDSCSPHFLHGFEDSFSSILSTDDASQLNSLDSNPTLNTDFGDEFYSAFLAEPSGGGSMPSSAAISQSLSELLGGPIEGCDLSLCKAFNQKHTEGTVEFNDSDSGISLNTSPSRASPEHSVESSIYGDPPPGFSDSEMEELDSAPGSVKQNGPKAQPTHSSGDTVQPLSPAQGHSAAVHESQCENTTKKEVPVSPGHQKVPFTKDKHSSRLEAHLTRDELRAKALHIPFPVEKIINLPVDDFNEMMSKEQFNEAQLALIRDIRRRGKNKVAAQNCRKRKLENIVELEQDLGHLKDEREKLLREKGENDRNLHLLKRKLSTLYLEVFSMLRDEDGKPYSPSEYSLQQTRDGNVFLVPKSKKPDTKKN
In words: Activation of Nrf2 in rat PC12 cells assessed as increase in TrxR1 protein level at 20 uM after 24 hrs by Western blot analysis. In kind it is cell-based. Conditions: PC-12, filed as activator.

For the compound `CCN(C)C(=O)N1CCN(C(=O)/C=C/c2ccc(F)cc2)C1=O`, the Flu intensity in the test with PC-12 [1] was found to be 205329.36; with PC-12 [13] it was 130822.7; in the test with PC-12 [14] it was 8721.73. For the same compound, the Activity was 83.6% with PC-12 [2]; 5% in the test with PC-12 [6]; 1% with PC-12 [9]; “Dose-dependent effect” in test [10]; 5.3% in the test with PC-12 [11]. In addition, the result (in the test with BV-2 [3]; in [7]; with PC-12 [12]; in test [15]) was Active. For the same compound, the viability at 20 µM in the test with PC-12 [4] worked out at 89%. The result in the test with BV-2 [5] was inactive. In addition, the viability at 5 µM in the test on PC-12 [8] was 81.5%.

For the origin of these results see ChEMBL document CHEMBL4732088, “Identification and optimization of piperlongumine analogues as potential antioxidant and anti-inflammatory agents via activation of Nrf2” (Eur J Med Chem, 2021).
